Six compounds from ChEMBL document CHEMBL4316598, “Synthesis, antiproliferative and apoptosis induction potential activities of novel bis(indolyl)hydrazide-hydrazone derivatives” (Bioorg Med Chem, 2019) can be followed below.

In brackets after ≈: the same amount, converted by molar mass. Activity calls are given as the source filed them. No cut-off for these calls is given here.

One experiment relates to DU-145. The experiment can be described thus: Antiproliferative activity against human DU145 cells by MTS assay. It is filed as functional, cell-based.
The subject of experiment [1] is HeLa. Description: Cytotoxicity against human HeLa cells assessed as reduction in cell viability after 4 hrs by MTT assay. It is filed as functional, cell-based. In outline: (§1)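 MTT: 10,000–20,000 cells/well attached for 16 h, then washed twice with serum-free RPMI. Treated with 1–200 µM for 4 h, 3 parallel runs per concentration. MTT added for 2 h; medium partly removed and isopropanol added. A590 read. Viability = (A treated − A doxorubicin)/(A medium − A doxorubicin)×100. Mean of three experiments, triplicate wells each.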
For orientation: Formazan colour is commonly taken as a measure of viable cells.

The subject of another experiment is MDA-MB-231. The experiment can be described thus: Cytotoxicity against human MDA-MB-231 cells assessed as reduction in cell viability after 4 hrs by MTT assay. Conditions: MDA-MB-231, 4 h. It counts as functional, cell-based. Summed up: as §1
The subject of experiment [2] is MCF7. The experiment can be described thus: Cytotoxicity against human MCF7 cells assessed as reduction in cell viability after 4 hrs by MTT assay. It is filed as functional, cell-based. In outline: as §1
In a further experiment the test system is A549. Description: Cytotoxicity against human A549 cells assessed as reduction in cell viability after 4 hrs by MTT assay. It counts as functional, cell-based. In outline:
as §1

The next experiment has as its system HEK293. Description: Cytotoxicity against HEK293 cells assessed as reduction in cell viability after 4 hrs by MTT assay. It counts as cell-based, Homo sapiens. In outline:
as §1

Experiment [3] deals with HeLa. Description: Induction of caspase-dependent apoptosis in human HeLa cells assessed as activation of caspase-3 at 3 uM after 24 hrs by Western blot analysis. It counts as functional, cell-based. Summed up: (§2)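 Cleaved caspase-3 immunoblot. Cells were exposed at 1, 3 and 5 µM for 24 h at 37 °C, with paclitaxel 3 µM as positive control. Lysis was in ice-cold Triton X-100 buffer, and protein was measured by BCA. Lysates were separated by electrophoresis, transferred to nitrocellulose and blocked in milk. Primary antibody was applied overnight at 4 °C and secondary for 1 h at 28 °C. Detection was by enhanced chemiluminescence.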
On the technique in general: In western blotting, separated proteins are transferred to a membrane and probed.

Experiment [4] has as its system MCF7. The experiment can be described thus: Induction of caspase-dependent apoptosis in human MCF7 cells assessed as activation of caspase-3 at 3 uM after 24 hrs by Western blot analysis. It is filed as functional, cell-based. Summed up: as §2
Experiment [5] is described as follows: Cytotoxicity against human SW680 cells assessed as reduction in cell viability after 4 hrs by MTT assay. It is filed as functional, cell-based.
A further experiment relates to FaDu. The experiment can be described thus: Cytotoxicity against human FADU cells assessed as reduction in cell viability after 4 hrs by MTT assay. It counts as functional, cell-based.
In another experiment the test system is SCC-25. The experiment can be described thus: Cytotoxicity against human SCC25 cells assessed as reduction in cell viability after 4 hrs by MTT assay. Conditions: SCC-25, 4 h. It is filed as functional, cell-based.
The next experiment deals with Detroit 562. Description: Cytotoxicity against human Detroit 562 cells assessed as reduction in cell viability after 4 hrs by MTT assay. The conditions noted are these: Detroit 562, 4 h. It is filed as functional, cell-based.
Where [6] appears, read: Homo sapiens, MCF7, 4 h, read-out: IC50.
The mark [7] stands for this setting: Homo sapiens, A549, 4 h, read-out: IC50.
Where [8] appears, read: Homo sapiens, HeLa, 4 h, read-out: IC50.

On to `O=C(N/C=C/c1c[nH]c2ccccc12)C(=O)c1c[nH]c2ccccc12`, for which, in the experiment on DU-145, half-maximal inhibition (IC50) was put at 7.6 µg/mL (≈ 23.1 µM).
In the case of `Cn1cc(/C=N\NC(=O)c2cn(C)c3ccccc23)c2ccccc21`, the concentration for half-maximal inhibition (IC50) (in general, the point on the concentration scale where inhibition reaches its midpoint) was “Not Active” in the experiment on HeLa [1] (hela); 18.9 µM in the experiment with MDA-MB-231; 31.3 µM in the experiment on MCF7 [2] (setting [6]); 19 µM with A549 (setting [7]); “Non-Toxic” with HEK293 (hek293).
In the case of `Cn1cc(C(=O)N/N=C\c2c[nH]c3ccccc23)c2cc(Br)ccc21`, the half-maximal inhibitory concentration (IC50) entry with HeLa [1] (hela) was “Not Active”; with MDA-MB-231, 14.2 µM; in the experiment on MCF7 [2] (mcf7), “Not Active”; with A549 (a549), “Not Active”; in the experiment on HEK293 (hek293) it was “Non-Toxic”.
Turning to `CC(=O)O[C@H]1C(=O)[C@@]2(C)[C@H]([C@H](OC(=O)c3ccccc3)[C@]3(O)C[C@H](OC(=O)[C@H](O)[C@@H](NC(=O)c4ccccc4)c4ccccc4)C(C)=C1C3(C)C)[C@]1(OC(C)=O)CO[C@@H]1C[C@@H]2O`, the outcome with HeLa [3] and with MCF7 [4] was Active.
Consider `COc1cccc2c1C(=O)c1c(O)c3c(c(O)c1C2=O)C[C@@](O)(C(=O)CO)C[C@@H]3O[C@H]1C[C@H](N)[C@H](O)[C@H](C)O1` [DOXORUBICIN], for which the half-maximal inhibitory concentration (IC50) in the experiment with HeLa [1] (setting [8]) is 0.36 to 1.09 µM; with MDA-MB-231, 3.1 µM; in the experiment on MCF7 [2] (setting [6]), 0.23 to 0.98 µM; with A549 (setting [7]) it was 0.89 to 2.11 µM; with HEK293 (Homo sapiens, HEK293, 4 h, read-out: IC50), > 200 µM; in [5] it was 1.2 µM. The half-inhibitory concentration (IC50) with FaDu turned out to be 0.68 µM; in the experiment on SCC-25 it was 2.24 µM; in the experiment with Detroit 562, 1.26 µM.
For the compound `COc1ccc2[nH]cc(/C=N\NC(=O)c3cn(C)c4ccc(Br)cc34)c2c1`, the IC50 was 14.2 µM with HeLa [1] (setting [8]); 22.7 µM in the experiment on MDA-MB-231; “Not Active” with MCF7 [2] (mcf7); 12.8 µM with A549 (setting [7]); “Non-Toxic” in the experiment with HEK293 (hek293).
